From ChEMBL document CHEMBL2062386, “Discovery of LFF571: an investigational agent for Clostridium difficile infection” (J Med Chem, 2012)
In brackets after ≈: the same amount, converted by molar mass. Activity calls are given as the source filed them. The rule behind the calls is not given here.

What was measured:
Enterococcus faecalis [1] = assay: Antibacterial activity against Enterococcus faecalis ATCC 29212 by broth microdilution method; assay type: functional
In short: (§1)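 Broth microdilution MICs were run per CLSI M07-A8 (2009). The strain panel included C. difficile ATCC 43255, E. faecalis ATCC 29212 and S. pyogenes ATCC BAA-595.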

Escherichia coli = assay: Inhibition of protein synthesis in Escherichia coli S30 extract at 2 uM after 75 mins by luciferase based luminescence assay relative to GE2270A; assay type: functional
[2] = Antibacterial activity against Clostridium difficile ATCC 43255 by broth microdilution method; assay type: functional; conditions: Clostridioides difficile; in short: as §1
Enterococcus faecium = assay: Antibacterial activity against Enterococcus faecium 7130724 by broth microdilution method; assay type: functional
Staphylococcus aureus [3] = assay: Antibacterial activity against Staphylococcus aureus A4.018 by broth microdilution method; assay type: functional
Streptococcus pyogenes = assay: Antibacterial activity against Streptococcus pyogenes ATCC BAA-595 by broth microdilution method; assay type: functional; in short: as §1
[4] = Antibacterial activity against Clostridium difficile ATCC 43255 infected in golden syrian hamster assessed as survival rate at 0.2 mg/kg, po qd administered days 1 to 5 measured on days 6 to 21; assay type: functional; conditions: Clostridioides difficile
In short: (§2)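 Golden Syrian hamsters got clindamycin 10 mg/kg sc on day −1. On day 0 they were gavaged with ~7.5 × 10^6 CFU C. difficile ATCC 43255 (0.75 mL). From 24 h post-infection they were dosed orally once daily for up to 5 days (8/dose), in a NaOH/PEG-400/2.5% Cremophor EL solution diluted in pH 7.4 PBS. Vehicle controls were included, and animals were observed twice daily through day 21.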

[5] = Plasma concentration in Clostridium difficile infected golden syrian hamster at 20 mg/kg, po qd administered for 5 days measured at 3 hrs post dose; assay type: ADME, organism-based, Mesocricetus auratus; parameters: dose 20 mg/kg, route oral; conditions: in vivo, 3 h, BLD = below limit of detection
In short: (§3)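 C. difficile-infected hamsters received 20 mg/kg orally (0.6 mL at 3.3 mg/mL) once daily for 5 days. At 1 and 3 h after the fifth dose, 3 animals per time point were sampled: plasma (K2-EDTA, cardiac puncture) and cecal contents. Cecal contents were homogenized in PBS/25% acetonitrile (final 1:25 dilution). Samples were protein-precipitated with acetonitrile containing glyburide internal standard.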

Staphylococcus aureus [6] = assay: Antibacterial activity against Staphylococcus aureus ATCC 49951 infected in CD1 mouse assessed as mouse survival up to 5 days; assay type: functional; conditions: ATCC 49951, 120 h
In short: (§4)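 Female CD1 mice (21–25 g) were infected ip with 1 × 10^8 CFU/mouse, 10–100× the minimal lethal dose. E. faecalis NB04025 was given in 50% rat fecal extract and S. aureus ATCC 49951 in 0.9% NaCl. Compound was given by iv tail-vein bolus at 1 and 5 h post-inoculation, at several dose levels (6 mice/group). ED50 with 95% CI was derived by probit analysis of day-5 survival.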

[7] = Antibacterial activity against Clostridium difficile ATCC 43255 infected in golden syrian hamster assessed as survival rate at 20 mg/kg, po qd administered days 1 to 5 measured on days 6 to 21; assay type: functional; conditions: Clostridioides difficile; in short: as §2
[8] = Binding affinity to Escherichia coli GDPNP-labelled EF-Tu by surface plasmon resonance analysis
[9] = test system: Clostridium difficile ATCC 43255; assay: Antibacterial activity against Clostridium difficile ATCC 43255 infected in golden syrian hamster assessed as decrease in toxin level in cecum after 21 days by ELISA; assay type: functional; conditions: Caecum
In short: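 In the clindamycin-pretreated, C. difficile-infected hamster model, oral compound was given once daily on days 1–5. Surviving animals were euthanized at study end (day 21). Cecal homogenates were assayed for C. difficile toxins A and B by Tox A/B II ELISA per kit directions.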

Enterococcus faecalis [10] = assay: Antibacterial activity against Enterococcus faecalis NB04025 infected in CD1 mouse assessed as mouse survival up to 5 days; assay type: functional; conditions: NB04025, 120 h; in short: as §4
[11] = Drug level in Clostridium difficile infected golden syrian hamster cecum at 20 mg/kg, po qd administered for 5 days measured at 3 hrs post dose; assay type: ADME, organism-based, Mesocricetus auratus, Caecum; parameters: dose 20 mg/kg, route oral; conditions: read-out: Drug uptake; in short: as §3
[12] = Drug level in Clostridium difficile infected golden syrian hamster cecum at 20 mg/kg, po qd administered for 5 days measured at 1 hr post dose; assay type: ADME, organism-based, Mesocricetus auratus, Caecum; parameters: dose 20 mg/kg, route oral; conditions: read-out: Drug uptake; in short: as §3
[13] = Plasma concentration in Clostridium difficile infected golden syrian hamster at 20 mg/kg, po qd administered for 5 days measured at 1 hr post dose; assay type: ADME, organism-based, Mesocricetus auratus; parameters: dose 20 mg/kg, route oral; conditions: golden Syrian, plasma; in short: as §3
[14] = Antibacterial activity against Clostridium difficile ATCC 43255 infected in golden syrian hamster assessed as survival rate at 2 mg/kg, po qd administered days 1 to 5 measured on days 6 to 21; assay type: functional; conditions: Clostridioides difficile; in short: as §2

SMILES | MIC (Enterococcus faecalis [1]) | inhibition at 2 µM (Escherichia coli) | MIC [2] | MIC (Enterococcus faecium) | MIC (Staphylococcus aureus [3]) | MIC (Streptococcus pyogenes) | survival at 0.2 mg/kg [4] | Cp [5] | ED50 (Staphylococcus aureus [6]) | survival at 20 mg/kg [7] | Kd [8] | Activity [9] | ED50 (Enterococcus faecalis [10]) | concentration at 3 h [11] | concentration at 1 h [12] | concentration at 1 h [13] | survival at 2 mg/kg [14]
CNC(=O)C[C@@H]1NC(=O)c2csc(n2)-c2ccc(-c3nc(N(CCCCC(=O)O)C(=O)[C@H]4CC[C@H](C(=O)O)CC4)cs3)nc2-c2csc(n2)-c2csc(n2)[C@H]([C@@H](O)c2ccccc2)NC(=O)CNC(=O)c2nc(sc2COC)[C@H](C(C)C)NC(=O)c2nc1sc2C | 32 µg/mL (≈ 23.7 µM) | 30% | 2 µg/mL (≈ 1.48 µM) | > 32 µg/mL | 16 µg/mL (≈ 11.8 µM) | > 32 µg/mL | – | – | – | – | – | – | – | – | – | – | –
CNC(=O)C[C@@H]1NC(=O)c2csc(n2)-c2ccc(-c3nc(N(CCCC(=O)O)C(=O)OCCCC(=O)O)cs3)nc2-c2csc(n2)-c2csc(n2)[C@H]([C@@H](O)c2ccccc2)NC(=O)CNC(=O)c2nc(sc2COC)[C@H](C(C)C)NC(=O)c2nc1sc2C | 0.5 µg/mL (≈ 0.381 µM) | – | 0.03 µg/mL (≈ 0.0229 µM) | 0.5 µg/mL (≈ 0.381 µM) | 1 µg/mL (≈ 0.762 µM) | 2 µg/mL (≈ 1.52 µM) | 0% | BLD | 11 mg/kg | 100% | 8 nM | Active | 11 mg/kg | 72 µM | 129 µM | 0.0639 µM | 100%
CNC(=O)C[C@@H]1NC(=O)c2csc(n2)-c2ccc(-c3nc(N(CCCC(CCCCCCC(=O)O)C(=O)O)C(=O)O[C@H]4CC[C@H](C(=O)O)CC4)cs3)nc2-c2csc(n2)-c2csc(n2)[C@H]([C@@H](O)c2ccccc2)NC(=O)CNC(=O)c2nc(sc2COC)[C@H](C(C)C)NC(=O)c2nc1sc2C (stereo partly specified) | 0.25 µg/mL (≈ 0.167 µM) | 50% | 0.06 µg/mL (≈ 0.0401 µM) | 0.5 µg/mL (≈ 0.334 µM) | 1 µg/mL (≈ 0.669 µM) | 1 µg/mL (≈ 0.669 µM) | – | – | – | – | – | – | – | – | – | – | –
CNC(=O)C[C@@H]1NC(=O)c2csc(n2)-c2ccc(-c3nc(N(CCCCC(=O)O)C(=O)[C@H]4CC[C@@H](C(=O)O)O4)cs3)nc2-c2csc(n2)-c2csc(n2)[C@H]([C@@H](O)c2ccccc2)NC(=O)CNC(=O)c2nc(sc2COC)[C@H](C(C)C)NC(=O)c2nc1sc2C | > 32 µg/mL | 30% | > 4 µg/mL | > 32 µg/mL | > 32 µg/mL | > 32 µg/mL | – | – | – | – | – | – | – | – | – | – | –
CNC(=O)C[C@@H]1NC(=O)c2csc(n2)-c2ccc(-c3nc(N(CCCCCCC(=O)O)C(=O)O[C@H]4CC[C@H](C(=O)O)CC4)cs3)nc2-c2csc(n2)-c2csc(n2)[C@H]([C@@H](O)c2ccccc2)NC(=O)CNC(=O)c2nc(sc2COC)[C@H](C(C)C)NC(=O)c2nc1sc2C | < 0.06 µg/mL | 67% | 0.06 µg/mL (≈ 0.043 µM) | 0.125 µg/mL (≈ 0.0896 µM) | 0.25 µg/mL (≈ 0.179 µM) | 2 µg/mL (≈ 1.43 µM) | – | – | 6.6 mg/kg | – | – | – | 1 mg/kg | – | – | – | –
CNC(=O)C[C@@H]1NC(=O)c2csc(n2)-c2ccc(-c3nc(N(CCCC(=O)O)C(=O)O[C@H]4CC[C@H](C(=O)O)CC4)cs3)nc2-c2csc(n2)-c2csc(n2)[C@H]([C@@H](O)c2ccccc2)NC(=O)CNC(=O)c2nc(sc2COC)[C@H](C(C)C)NC(=O)c2nc1sc2C | < 0.06 µg/mL | 67% | 0.06 µg/mL (≈ 0.0444 µM) | 0.06 µg/mL (≈ 0.0444 µM) | 0.25 µg/mL (≈ 0.185 µM) | 1 µg/mL (≈ 0.739 µM) | – | – | 2.6 mg/kg | – | – | – | 2.2 mg/kg | – | – | – | –
CNC(=O)C[C@@H]1NC(=O)c2csc(n2)-c2ccc(-c3nc(NC(=O)N4C[C@H](CCC(=O)O)C[C@H](CCC(=O)O)C4)cs3)nc2-c2csc(n2)-c2csc(n2)[C@H]([C@@H](O)c2ccccc2)NC(=O)CNC(=O)c2nc(sc2COC)[C@H](C(C)C)NC(=O)c2nc1sc2C | 2 µg/mL (≈ 1.48 µM) | 30% | 0.25 µg/mL (≈ 0.185 µM) | 4 µg/mL (≈ 2.96 µM) | 4 µg/mL (≈ 2.96 µM) | 4 µg/mL (≈ 2.96 µM) | – | – | – | – | – | – | – | – | – | – | –
